The test system of test [1] is Calf thymus DNA. In words: Binding affinity to calf thymus DNA assessed as red shift by UV-vis spectroscopy. Type of test: nucleic-acid assay. Details: unit not given here. Conditions: Bos taurus. An outline of the steps:
(§1)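 ctDNA held at 0.2 mM in phosphate buffer pH 7 and titrated with drug from […]. UV-vis spectra recorded in a 1 cm quartz cuvette. Binding constant was taken by the mole-ratio method from optical density changes at 260 nm, using a double reciprocal plot.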

Test [2] deals with G-361. In words: Antiproliferative activity against human G-361 cells assessed as cell viability measured after 4 days by MTT assay. The format is functional, cell-based. Particulars: G-361, 96 h. A digest of the protocol: (§2)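 Leukemia/lymphoma cells (RPMI 1640, 10% FCS) resuspended at 1 × 10⁵ cells/mL with serial drug dilutions and read by MTT after 96 h at 37 °C. Solid-tumor cells (own media, 10% FCS) were seeded at 5 × 10⁴ cells/mL, allowed 16 h to adhere, then dosed and read by MTT 4 days later. IC50 was derived by linear regression of growth as % of untreated controls.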
For orientation: Formazan colour is commonly taken as a measure of viable cells.

Test [3] has as its system Calf thymus DNA. Put plainly: Binding affinity to calf thymus DNA assessed as lamda max by UV-vis spectroscopy. Type of test: nucleic-acid assay. Conditions: Bos taurus. An outline of the steps: as §1
Test [4] has as its system ACHN. In words: Antiproliferative activity against human ACHN cells assessed as cell viability measured after 4 days by MTT assay. The format is functional, cell-based. Conditions: 96 h. A digest of the protocol: as §2
Test [5] concerns Calf thymus DNA. In words: Binding affinity to calf thymus DNA assessed as isosbestic point by UV-vis spectroscopy. Conditions: Bos taurus. Type of test: nucleic-acid assay. An outline of the steps:
as §1

Test [6] deals with Calf thymus DNA. In words: Binding affinity to calf thymus DNA assessed as hypochromism by UV-vis spectroscopy. Particulars: Bos taurus.
The test system of test [7] is SK-MEL-28. Put plainly: Antiproliferative activity against human SKMEL-28 cells assessed as cell viability measured after 4 days by MTT assay. The format is functional, cell-based. Conditions: SK-MEL-28, 96 h. A digest of the protocol:
as §2

Test [8] concerns HeLa. In words: Antiproliferative activity against human HeLa cells assessed as cell viability measured after 4 days by MTT assay. Type of test: functional, cell-based. Particulars: 96 h. An outline of the steps:
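Solid-tumor cells (own media, 10% FCS) were seeded at 5 × 10⁴ cells/mL, allowed 16 h to adhere, then dosed and read by MTT 4 days later. IC50 was derived by linear regression of growth as % of untreated controls.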

The test system of test [9] is CCRF-SB. Put plainly: Antiproliferative activity against human CCRF-SB cells assessed as cell viability measured after 4 days by MTT assay. Type of test: functional, cell-based. Particulars: 96 h. An outline of the steps: as §2
Test [10] deals with HT-29. Put plainly: Antiproliferative activity against human HT-29 cells assessed as cell viability measured after 4 days by MTT assay. Type of test: functional, cell-based. Particulars: HT-29, 96 h. An outline of the steps: as §2
Test [11] concerns MT4. In words: Antiproliferative activity against human MT-4 cells assessed as cell viability measured after 4 days by MTT assay. The format is functional, cell-based. Conditions: MT4, 96 h. A digest of the protocol:
as §2

Test [12] relates to CCRF-CEM. Put plainly: Antiproliferative activity against human CCRF-CEM cells assessed as cell viability measured after 4 days by MTT assay. Type of test: functional, cell-based. Conditions: 96 h. An outline of the steps: as §2
For test [13], the system named is MCF7. Put plainly: Antiproliferative activity against human MCF7 cells assessed as cell viability measured after 4 days by MTT assay. Type of test: functional, cell-based. Particulars: MCF7, 96 h. A digest of the protocol:
as §2

Test [14] relates to DNA. In words: Binding affinity at Escherichia coli pBR322 DNA assessed as unwinding of supercoiled DNA at 10 uM incubated for 10 mins in presence of human topoisomerase 1 by agarose gel based electrophoresis. The format is nucleic-acid assay. An outline of the steps:
(§3)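 Intercalation assay with relaxed pBR322 (300 ng) and 2 units human Topo I in 50 mM Tris-HCl pH 7.5, 2.5 mM MgCl₂, 0.5 mM DTT and 50 µg/mL BSA, run 10 min at 37 °C. Stopped by phenol/chloroform/isoamyl alcohol extraction. Products run on 1.2% agarose in TAE, 2 V/cm for 15 h, then EtBr-stained. EtBr served as control; three independent experiments.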

Test [15] deals with DNA topoisomerase 2-alpha (Homo sapiens) (UniProt P11388). Put plainly: Inhibition of human topoisomerase 2alpha mediated pBR322 DNA relaxation at 2 uM by agarose gel electrophoresis relative to control.
Sequence of DNA topoisomerase 2-alpha (Homo sapiens) (P11388 whole entry): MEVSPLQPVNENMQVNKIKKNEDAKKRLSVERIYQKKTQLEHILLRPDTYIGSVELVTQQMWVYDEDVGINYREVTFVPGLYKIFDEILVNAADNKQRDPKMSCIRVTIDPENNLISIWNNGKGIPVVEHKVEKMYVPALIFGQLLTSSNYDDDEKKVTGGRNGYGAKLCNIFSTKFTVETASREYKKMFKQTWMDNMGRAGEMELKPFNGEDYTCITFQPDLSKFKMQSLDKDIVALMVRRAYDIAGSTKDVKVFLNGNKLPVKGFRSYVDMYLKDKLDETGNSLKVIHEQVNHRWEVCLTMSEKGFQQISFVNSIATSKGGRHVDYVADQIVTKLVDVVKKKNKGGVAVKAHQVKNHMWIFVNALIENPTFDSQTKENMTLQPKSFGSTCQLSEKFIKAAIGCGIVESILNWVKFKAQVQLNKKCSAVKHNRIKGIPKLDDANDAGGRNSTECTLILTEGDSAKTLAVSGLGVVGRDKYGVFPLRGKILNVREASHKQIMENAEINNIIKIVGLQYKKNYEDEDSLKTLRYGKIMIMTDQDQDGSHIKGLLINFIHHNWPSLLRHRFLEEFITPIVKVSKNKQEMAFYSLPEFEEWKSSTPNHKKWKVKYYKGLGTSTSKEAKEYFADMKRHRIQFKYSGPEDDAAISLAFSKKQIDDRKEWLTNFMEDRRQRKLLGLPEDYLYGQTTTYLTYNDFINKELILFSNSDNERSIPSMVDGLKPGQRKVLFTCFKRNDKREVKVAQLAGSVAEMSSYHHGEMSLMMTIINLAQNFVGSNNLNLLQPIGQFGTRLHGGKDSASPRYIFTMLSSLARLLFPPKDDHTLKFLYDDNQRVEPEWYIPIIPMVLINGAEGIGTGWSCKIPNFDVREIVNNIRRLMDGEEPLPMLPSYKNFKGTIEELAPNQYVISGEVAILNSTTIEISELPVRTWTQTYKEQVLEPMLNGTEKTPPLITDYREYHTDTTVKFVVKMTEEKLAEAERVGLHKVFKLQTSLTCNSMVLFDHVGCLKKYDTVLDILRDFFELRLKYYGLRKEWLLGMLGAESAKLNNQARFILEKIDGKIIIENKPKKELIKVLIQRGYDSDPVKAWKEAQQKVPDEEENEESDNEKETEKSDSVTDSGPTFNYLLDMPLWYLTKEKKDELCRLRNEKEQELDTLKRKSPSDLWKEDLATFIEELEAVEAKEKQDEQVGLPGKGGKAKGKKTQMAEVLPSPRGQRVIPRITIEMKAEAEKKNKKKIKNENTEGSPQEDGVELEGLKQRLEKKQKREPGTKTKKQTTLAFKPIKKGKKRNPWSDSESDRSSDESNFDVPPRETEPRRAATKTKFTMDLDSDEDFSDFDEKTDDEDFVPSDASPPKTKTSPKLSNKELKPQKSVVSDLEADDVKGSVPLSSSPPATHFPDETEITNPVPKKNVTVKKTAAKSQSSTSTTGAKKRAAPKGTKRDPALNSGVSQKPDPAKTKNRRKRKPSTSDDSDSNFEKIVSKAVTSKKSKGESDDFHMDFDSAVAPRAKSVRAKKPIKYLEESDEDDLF
The target is the same in test [16]. Put plainly: Inhibition of human topoisomerase 2alpha mediated pBR322 DNA relaxation at 1 uM by agarose gel electrophoresis relative to control.
The test system of test [17] is DNA. Put plainly: Binding affinity at Escherichia coli pBR322 DNA assessed as unwinding of supercoiled DNA at 0.1 uM incubated for 10 mins in presence of human topoisomerase 1 by agarose gel based electrophoresis. The format is nucleic-acid assay. An outline of the steps:
as §3

In test [18] the target is DNA topoisomerase 2-alpha (Homo sapiens) (UniProt P11388). In words: Poison activity at human topo2alpha assessed as induction of accumulation of topo-2/DNA cleavage complex formation at 1 to 5 uM using […] plasmid incubated for 10 mins by agarose gel electrophoresis. Particulars: dose 1-5 µM. A digest of the protocol: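 Supercoiled pBR322 incubated with purified Topo IIα and drug for 10 min at 30 °C. Stopped with 0.35% SDS plus 0.3 mg/mL proteinase K (final), then 1 h at 56 °C. Products run on 1.2% agarose gels containing EtBr. Linear DNA quantified by gel densitometry; averages of three independent experiments.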

Activity calls are given as the source filed them. The rule behind the calls is not given here. Starred links: 1 amine or outer side, 2 acyl side, 3 side chain; linkers in the order of their positions; H or OH if unused. Positions of bridges follow the written chain, without caps; N, C: chain ends. Non-standard residues stand in square brackets, D forms with d. Residues, ends and D or L forms follow the SMILES beside them. Chains are numbered I, II in the order given. Actinocin(1to9) = Cc1c2oc3c(C)ccc(C(=O)[*:2])c3nc-2c(C(=O)[*:1])c(N)c1=O; NMeV = CN[C@H](C(=O)O)C(C)C; Sar = CNCC(=O)O

Consider `NCCCC[C@H](NC(=O)c1ccc2nc3c4ncccc4c(=O)cc-3oc2c1)C(=O)O`, for which the Activity came out at 455 in test [1], 451 in test [3], 297 nm in [5] and 26% in test [6]. For the same compound, the IC50 in test [2] is 50 nM; in test [4] it was 60 nM; in test [7], 60 nM; in test [8], 50 nM; in test [9], 80 nM; in test [10], 100 nM. The IC50 in test [11] was 200 nM; in [12] it was 17 nM; in test [13], 50 nM.

For `COc1cccc2c1C(=O)c1c(O)c3c(c(O)c1C2=O)C[C@@](O)(C(=O)CO)C[C@@H]3O[C@H]1C[C@H](N)[C@H](O)[C@H](C)O1` [DOXORUBICIN], the IC50 in [12] is 20 nM.

`NCCCC[C@H](NC(=O)c1ccc2nc3c4cccnc4c(=O)cc-3oc2c1)C(=O)O`: the Activity in test [1] stood at 447; in [3], 443; in test [5], 395 nm; in test [6], 28. Moreover, the half-maximal inhibitory concentration (IC50) in test [2] was determined as 1 nM; in test [4] it was 8 nM; in test [7] it was 2 nM; in test [8], 5 nM; in [9], 20 nM; in [10], 3 nM. Also, the IC50 in [11] was determined as 10 nM; in test [12], 20 nM; in test [13], 7 nM. For the same compound, the outcome in test [14], in test [17] and in test [18] was Active. The figures for the inhibition in test [15] and in [16] were 100% and 50%, respectively.

In the case of `N[C@@H](CCCCNC(=O)c1ccc2oc3cc(=O)c4ncccc4c-3nc2c1)C(=O)O`, the Activity is 440 in test [1], 436 in [3], 310 nm in test [5] and 39% in [6]. In addition, the IC50 in [2] was found to be 20 nM; in test [4], 50 nM; in test [7], 40 nM; in test [8], 50 nM; in test [9] it was 80 nM; in [10], 20 nM. In addition, the results for the IC50 in [11], in test [12] and in test [13] were 90 nM, 40 nM and 60 nM, respectively. Moreover, the result in [14] was Active.

Regarding `O=c1cc2oc3ccccc3nc-2c2cccnc12`, the IC50 in test [13] turned out to be 230 nM.

As for `NCCCC[C@H](NC(=O)c1ccc2oc3cc(=O)c4cccnc4c-3nc2c1)C(=O)O`, the Activity came out at 447 in test [1], 445 in [3], 280 nm in test [5] and 19% in test [6]. For the same compound, the IC50 stood at 50 nM in test [2]; 80 nM in test [4]; 210 nM in test [7]; 100 nM in [8]; 160 nM in test [9]; 200 nM in test [10]. The figures for the IC50 in test [11], in [12] and in test [13] were 200 nM, 160 nM and 100 nM, respectively.

For `N[C@@H](CCCCNC(=O)c1ccc2nc3c4ncccc4c(=O)cc-3oc2c1)C(=O)O`, the Activity in test [1] came to 461; in test [3] it was 459; in test [5], 320 nm; in [6], 17%. Further, the IC50 stood at 90 nM in test [2]; 70 nM in test [4]; 80 nM in test [7]; 100 nM in [8]; 160 nM in test [9]; 100 nM in test [10]. The values for the IC50 in test [11], in [12] and in test [13] were 200 nM, 150 nM and 120 nM, respectively.

On to `Cc1c2oc3c(C)ccc(C(=O)N[C@@H]4C(=O)N[C@H](C(C)C)C(=O)N5CCC[C@H]5C(=O)N(C)CC(=O)N(C)[C@@H](C(C)C)C(=O)O[C@@H]4C)c3nc-2c(C(=O)N[C@@H]2C(=O)N[C@H](C(C)C)C(=O)N3CCC[C@H]3C(=O)N(C)CC(=O)N(C)[C@@H](C(C)C)C(=O)O[C@@H]2C)c(N)c1=O` [DACTINOMYCIN] (I: T[dV]P[Sar][NMeV] / II: T[dV]P[Sar][NMeV]; ester I:1-I:C, II:1-II:C; linker I:N-II:N via Actinocin(1to9)), for which the IC50 in [2] came out at 6 nM.

Take `O=c1cc2oc3ccccc3nc-2c2ncccc12`: the IC50 stood at 450 nM in [2]; 230 nM in test [4]; 400 nM in test [7]; 150 nM in [8]; 150 nM in test [9]; 380 nM in test [10]. The IC50 in test [11] worked out at 180 nM; in test [12], 90 nM; in test [13], 370 nM.

Take `COc1cc([C@@H]2c3cc4c(cc3[C@@H](O[C@@H]3O[C@@H]5CO[C@@H](C)O[C@H]5[C@H](O)[C@H]3O)[C@H]3COC(=O)[C@H]23)OCO4)cc(OC)c1O` [ETOPOSIDE]: the IC50 was 2300 nM in test [2], 1100 nM in [7] and 3000 nM in [8].

Consider `NCCCC[C@H](NC(=O)c1ccc2oc3cc(=O)c4ncccc4c-3nc2c1)C(=O)O`, for which the Activity was 440 in test [1], 437 in test [3], 343 nm in [5] and 30% in test [6]. Further, the IC50 in [2] worked out at 60 nM; in test [4], 100 nM; in [7], 120 nM; in test [8] it was 80 nM; in [9], 120 nM; in test [10], 80 nM. Moreover, the values for the IC50 in test [11], in [12] and in test [13] were 90 nM, 100 nM and 100 nM, respectively. In addition, the result in [14] was Active.

For the compound `N[C@@H](CCCCNC(=O)c1ccc2oc3cc(=O)c4cccnc4c-3nc2c1)C(=O)O`, the Activity in test [1] worked out at 446; in [3] it was 441; in test [5] it was 275 nm; in test [6] it was 17%. Further, the IC50 in [2] came out at 30 nM; in test [4], 100 nM; in [7], 100 nM; in test [8], 150 nM; in test [9], 100 nM; in [10] it was 120 nM. The IC50 in [11] came out at 150 nM; in test [12] it was 150 nM; in [13], 120 nM.

The IC50 is the concentration needed to halve the response being measured. What is called inhibition is the percentage by which the read-out fell short of the control.

For the origin of these results see ChEMBL document CHEMBL4706487, “Antitumor agents 7. Synthesis, antiproliferative activity and molecular modeling of new l-lysine-conjugated pyridophenoxazinones as potent DNA-binding ligands and topoisomerase IIα inhibitors” (Eur J Med Chem, 2020).
